Results: ChEMBL document CHEMBL3045640, “Synthesis and insecticidal activity of novel carbamate derivatives as potential dual-binding site acetylcholinesterase inhibitors” (J Agric Food Chem, 2010)

Key:
[1] = target: Acetylcholinesterase (Musca domestica) (UniProt Q7YWJ9); experiment: Dual-site binding inhibition of AChE in Musca domestica (house fly) brain at 100 mg/l
Acetylcholinesterase = Acetylcholinesterase (Musca domestica, UniProt Q7YWJ9); experiment: Dual-site binding inhibition of AChE in Musca domestica (house fly) brain; format: tissue-based
Method in brief: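 Enzyme was prepared from heads of adult houseflies, females and males in a 1:1 ratio. The inhibition procedure followed previously reported methods.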

[2] = target: Acetylcholinesterase (Musca domestica) (UniProt Q7YWJ9); experiment: Ratio of MT IC50 to compound IC50 for AChE in Musca domestica (house fly) brain
[3] = target: Acetylcholinesterase (Musca domestica) (UniProt Q7YWJ9); experiment: Ratio of MH IC50 to compound IC50 for AChE in Musca domestica (house fly) brain
Lipaphis erysimi = experiment: In vivo insecticidal activity against apterous adult stage of Lipaphis erysimi (mustard aphids) in chinese cabbage leaves assessed as mortality at 300 mg/l at 25 degC treated for 10 secs measured after 24 hr; format: functional
Method in brief: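 Aphids were reared at 25 (±1) °C, 60 (±5)% RH and a 14 h photoperiod. Acetone stocks at 10 g/L were diluted with water containing 0.1% Triton X-100. Chinese cabbage leaf disks carrying 35 apterous adults were dipped for 10 s, dried, then held at 25 °C. Mortality was scored at 24 h against untreated controls. Three replicates were run, and corrected mortality was calculated.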

Chain of Acetylcholinesterase (Musca domestica) (Q7YWJ9 1-692): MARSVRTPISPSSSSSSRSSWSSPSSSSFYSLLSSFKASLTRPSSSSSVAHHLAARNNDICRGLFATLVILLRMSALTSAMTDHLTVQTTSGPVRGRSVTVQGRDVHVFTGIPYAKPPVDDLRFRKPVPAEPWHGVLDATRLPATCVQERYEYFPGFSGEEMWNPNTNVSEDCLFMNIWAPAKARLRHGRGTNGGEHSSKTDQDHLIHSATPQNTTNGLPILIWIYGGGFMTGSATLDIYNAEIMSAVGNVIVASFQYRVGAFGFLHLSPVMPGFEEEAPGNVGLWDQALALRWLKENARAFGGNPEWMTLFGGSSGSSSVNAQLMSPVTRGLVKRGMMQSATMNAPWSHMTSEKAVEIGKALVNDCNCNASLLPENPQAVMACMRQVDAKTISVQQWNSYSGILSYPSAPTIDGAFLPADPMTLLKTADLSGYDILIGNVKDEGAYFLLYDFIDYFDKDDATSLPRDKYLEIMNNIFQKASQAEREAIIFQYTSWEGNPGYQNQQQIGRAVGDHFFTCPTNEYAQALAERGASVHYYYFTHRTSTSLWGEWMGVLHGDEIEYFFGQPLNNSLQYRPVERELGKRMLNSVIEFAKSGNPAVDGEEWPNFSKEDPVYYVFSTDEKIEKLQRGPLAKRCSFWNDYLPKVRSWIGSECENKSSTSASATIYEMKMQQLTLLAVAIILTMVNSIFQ
Chain of Acetylcholinesterase (Q7YWJ9 whole entry): as the sequence (Q7YWJ9 1-692) above

Structure (SMILES) | inhibition [1] [%] | IC50 (Acetylcholinesterase) [µM] | Ratio IC50 [2] | Ratio IC50 [3] | mortality at 300 µg/mL (Lipaphis erysimi) [%]
CN(C)C(=O)Oc1cccc(OCCCOc2ccc(C(F)(F)F)cc2)c1 | 27 |  |  |  | 
CN(C)C(=O)Oc1cccc(OCCOc2ccc(C(F)(F)F)cc2)c1 | 8 |  |  |  | 
CNC(=O)Oc1cccc(OCCCCOc2ccc(Cl)cc2)c1 | 30 |  |  |  | 
CN(C)C(=O)Oc1ccccc1OC/C=C/COc1ccc(C(F)(F)F)cc1 | 7 |  |  |  | 
CNC(=O)Oc1cccc(OCCCCOc2ccc([N+](=O)[O-])cc2)c1 | 80 | 46 | 3 | 17 | 92
CNC(=O)Oc1cccc(OCCCOc2ccc([N+](=O)[O-])cc2)c1 | 69 | 70 | 2 | 11 | 89
CNC(=O)Oc1cccc(OCCCCOc2ccccc2[N+](=O)[O-])c1 | 80 | 61 | 2 | 13 | 93
CN(C)C(=O)Oc1ccccc1OCCCOc1ccc(C(F)(F)F)cc1 | 25 |  |  |  | 
CNC(=O)Oc1cccc(C)c1 [METOLCARB] |  | 150 |  |  | 97
CNC(=O)Oc1cccc(OCCCCOc2ccc(C(F)(F)F)cc2)c1 | 62 | 107 | 1 | 7 | 92
CNC(=O)Oc1ccccc1OCCCOc1ccc(C(F)(F)F)cc1 | 25 |  |  |  | 
CNC(=O)Oc1cccc(OCCOc2ccc(C(F)(F)F)cc2)c1 | 20 |  |  |  | 
CNC(=O)Oc1cccc(OCCCCOc2cccc([N+](=O)[O-])c2)c1 | 92 | 12 | 12 | 62 | 98
CNC(=O)Oc1cccc(OC/C=C/COc2ccc([N+](=O)[O-])cc2)c1 | 45 |  |  |  | 
CNC(=O)Oc1cccc(OC/C=C/COc2ccc(C(F)(F)F)cc2)c1 | 12 |  |  |  | 
CN(C)C(=O)Oc1ccc(OCCOc2ccc(C(F)(F)F)cc2)cc1 | 6 |  |  |  | 
CN(C)C(=O)Oc1ccc(OCCCOc2ccc(C(F)(F)F)cc2)cc1 | 1 |  |  |  | 

Structure (SMILES) | inhibition [1] [%] | IC50 (Acetylcholinesterase) [µM] | Ratio IC50 [2] | Ratio IC50 [3] | mortality at 300 µg/mL (Lipaphis erysimi) [%]
CN(C)C(=O)Oc1ccccc1OCCCCOc1ccc(C(F)(F)F)cc1 | 7 |  |  |  | 
CNC(=O)Oc1ccccc1OC/C=C/COc1ccc(C(F)(F)F)cc1 | 17 |  |  |  | 
CNC(=O)Oc1ccc(OCCCOc2ccc(C(F)(F)F)cc2)cc1 | 2 |  |  |  | 
CNC(=O)Oc1ccc(OCCCCOc2ccc(C(F)(F)F)cc2)cc1 | 4 |  |  |  | 
CNC(=O)Oc1ccc(OCCOc2ccc(C(F)(F)F)cc2)cc1 | 2 |  |  |  | 
CN(C)C(=O)Oc1ccc(OC/C=C/COc2ccc(C(F)(F)F)cc2)cc1 | 0 |  |  |  | 
CN(C)C(=O)Oc1cccc(OC/C=C/COc2ccc(C(F)(F)F)cc2)c1 | 13 |  |  |  | 
CN(C)C(=O)Oc1ccc(OCCCCOc2ccc(C(F)(F)F)cc2)cc1 | 6 |  |  |  | 
CNC(=O)Oc1ccccc1OCCOc1ccc(C(F)(F)F)cc1 | 13 |  |  |  | 
CN(C)C(=O)Oc1ccccc1OCCOc1ccc(C(F)(F)F)cc1 | 15 |  |  |  | 
CNC(=O)Oc1ccccc1OCCCCOc1ccc(C(F)(F)F)cc1 | 19 |  |  |  | 
CN(C)C(=O)Oc1cccc(OCCCCOc2ccc(C(F)(F)F)cc2)c1 | 20 |  |  |  | 
CNC(=O)Oc1cccc(OCCCCOc2ccccc2OC)c1 | 46 |  |  |  | 
CNC(=O)Oc1cccc(OCCCOc2ccc(C(F)(F)F)cc2)c1 | 61 | 105 | 1 | 7 | 85
CNC(=O)Oc1ccccc1 [PHENYL METHYLCARBAMATE] | 46 | 766 |  |  | 76
CNC(=O)Oc1ccc(OC/C=C/COc2ccc(C(F)(F)F)cc2)cc1 | 3 |  |  |  | 
